pIC50, pKi: −log10 of the molar value. ≈ marks a conversion by molar mass, not a printed value.
Experiments:
Homo sapiens = species on record: Homo sapiens; assay: Protein binding in human plasma; conditions: read-out: PPB (converted)
Staphylococcus aureus = assay: Antibacterial activity against methicillin-susceptible Staphylococcus aureus AP601055; assay type: functional
In short: (§1)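 CLSI broth microdilution, 64 to 0.06 µg/mL, 2% DMSO final. Media: S. aureus, Mueller Hinton broth; H. influenzae, MHB plus 0.5% yeast extract, 15 µg/mL hematin, 1.5 µg/mL NAD; S. pneumoniae, MHB plus 0.65% lysed horse blood. 35 °C, aerobic (S. aureus) or 5% CO2.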

Haemophilus influenzae = assay: Antibacterial activity against Haemophilus influenzae ATCC 51907; assay type: functional
In short: as §1

[1] = target: T1, Amine oxidase [flavin-containing] A (Homo sapiens, UniProt P21397); assay: Inhibition of human liver MAOA expressed in yeast
T1 sequence (P21397 whole entry): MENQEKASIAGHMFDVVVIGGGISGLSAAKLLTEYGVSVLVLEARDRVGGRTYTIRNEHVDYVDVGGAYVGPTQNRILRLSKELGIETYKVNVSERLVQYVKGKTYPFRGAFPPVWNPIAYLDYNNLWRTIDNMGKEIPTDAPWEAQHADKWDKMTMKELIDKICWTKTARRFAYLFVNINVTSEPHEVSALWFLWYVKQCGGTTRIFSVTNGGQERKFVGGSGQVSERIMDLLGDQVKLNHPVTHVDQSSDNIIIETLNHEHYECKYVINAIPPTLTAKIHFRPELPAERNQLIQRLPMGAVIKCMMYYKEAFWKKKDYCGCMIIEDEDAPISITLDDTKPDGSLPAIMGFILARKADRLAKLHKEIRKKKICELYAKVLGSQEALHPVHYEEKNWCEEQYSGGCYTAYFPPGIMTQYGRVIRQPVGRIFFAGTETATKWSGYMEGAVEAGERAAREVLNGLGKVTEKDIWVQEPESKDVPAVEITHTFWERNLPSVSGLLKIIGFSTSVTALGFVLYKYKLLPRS

[2] = Clearance in Wistar rat at 2 mg/kg, iv; assay type: ADME, organism-based; design: dose 2 mg/kg, route intravenous; conditions: in vivo
In short: (§2)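 Groups of three Wistar Han rats; bolus injection via cannulated jugular vein at 2 or 10 mg/kg. Serial 200 µL whole-blood samples at time intervals; plasma levels by LC-MS/MS; parameters by noncompartmental analysis.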

[3] = Half life in Wistar rat at 2 mg/kg, iv; assay type: ADME, organism-based; design: dose 2 mg/kg, route intravenous; conditions: in vivo
In short: as §2

Rattus norvegicus = assay: AUC in Wistar rat at 2 mg/kg, iv; assay type: ADME, organism-based, Plasma; design: dose 2 mg/kg, route intravenous; conditions: in vivo
In short: as §2

[4] = Oral bioavailability in Wistar rat at 10 mg/kg, po; assay type: ADME, organism-based; conditions: in vivo
In short: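 Wistar Han rats, groups of three; 10 mg/kg given by oral gavage, compared against iv dosing. Serial whole-blood sampling, plasma drug by LC-MS/MS, noncompartmental pharmacokinetic analysis.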

[5] = Solubility by nephelometric analysis; assay type: physicochemical
In short: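 Nephelometry after diluting compounds into the MAO-A assay mixture (100 mM potassium phosphate, pH 7.4).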

Streptococcus pneumoniae [6] = assay: Antibacterial activity against linezolid-resistant Streptococcus pneumoniae; assay type: functional
In short: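 Broth microdilution per CLSI guidelines. Compounds were dissolved in 100% DMSO and diluted to 2% DMSO (v/v), 64 to 0.06 µg/mL, in 2.2% (w/v) Mueller Hinton broth with 0.65% (v/v) lysed horse blood. Plates were incubated at 35 °C in 5% CO2 and read at 620 nm.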

Streptococcus pneumoniae [7] = assay: Antibacterial activity against penicillin-susceptible Streptococcus pneumoniae AP671401; assay type: functional
In short: as §1

[8] = Volume of distribution in Wistar rat at 2 mg/kg, iv; assay type: ADME, organism-based; design: dose 2 mg/kg, route intravenous; conditions: in vivo, read-out: Vdss
In short: as §2

Cytochrome P450 1A2 = target: T2, Cytochrome P450 1A2 (Homo sapiens, UniProt P05177); assay: Inhibition of human recombinant CYP1A2; assay type: ADME
T2 sequence (P05177 whole entry): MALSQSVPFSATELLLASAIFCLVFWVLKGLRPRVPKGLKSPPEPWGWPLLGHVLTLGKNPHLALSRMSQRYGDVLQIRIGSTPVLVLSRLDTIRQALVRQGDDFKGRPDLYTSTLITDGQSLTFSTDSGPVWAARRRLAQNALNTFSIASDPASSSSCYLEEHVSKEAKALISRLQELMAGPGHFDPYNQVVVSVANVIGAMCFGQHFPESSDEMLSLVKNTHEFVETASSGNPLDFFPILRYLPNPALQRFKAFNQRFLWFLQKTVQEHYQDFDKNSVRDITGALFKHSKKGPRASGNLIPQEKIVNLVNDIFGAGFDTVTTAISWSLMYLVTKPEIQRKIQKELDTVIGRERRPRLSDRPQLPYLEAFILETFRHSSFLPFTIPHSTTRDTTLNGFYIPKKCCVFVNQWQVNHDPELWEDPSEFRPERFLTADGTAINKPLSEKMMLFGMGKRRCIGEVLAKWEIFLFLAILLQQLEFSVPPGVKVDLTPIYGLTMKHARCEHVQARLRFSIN
In short: (§3)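 Recombinant human P450s, compound at 0.2-20 µM; fluorogenic substrates: 3-cyano-7-ethoxycoumarin (1A2), 7-methoxy-4-trifluoromethylcoumarin (2C9, 2C19), 7-methoxy-4-(aminomethyl)coumarin (2D6). Fluorescence detection; IC50 determined.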

Mus musculus [9] = assay: AUC in Streptococcus pneumoniae 548 infected mouse lung infection model at 80 mg/kg/day, po; assay type: ADME, organism-based; design: route oral; conditions: in vivo
In short: (§4)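 CD-1 mice; oral gavage at 40 or 80 mg/kg. Groups of three sacrificed at timed intervals, whole blood taken by cardiac puncture; plasma treated with methanol containing internal standard and quantified by LC-MS/MS against standard curve.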

Cytochrome P450 2C9 = Cytochrome P450 2C9 (Homo sapiens, UniProt P11712); assay: Inhibition of human recombinant CYP2C9; assay type: ADME
Sequence of Cytochrome P450 2C9 (P11712 whole entry): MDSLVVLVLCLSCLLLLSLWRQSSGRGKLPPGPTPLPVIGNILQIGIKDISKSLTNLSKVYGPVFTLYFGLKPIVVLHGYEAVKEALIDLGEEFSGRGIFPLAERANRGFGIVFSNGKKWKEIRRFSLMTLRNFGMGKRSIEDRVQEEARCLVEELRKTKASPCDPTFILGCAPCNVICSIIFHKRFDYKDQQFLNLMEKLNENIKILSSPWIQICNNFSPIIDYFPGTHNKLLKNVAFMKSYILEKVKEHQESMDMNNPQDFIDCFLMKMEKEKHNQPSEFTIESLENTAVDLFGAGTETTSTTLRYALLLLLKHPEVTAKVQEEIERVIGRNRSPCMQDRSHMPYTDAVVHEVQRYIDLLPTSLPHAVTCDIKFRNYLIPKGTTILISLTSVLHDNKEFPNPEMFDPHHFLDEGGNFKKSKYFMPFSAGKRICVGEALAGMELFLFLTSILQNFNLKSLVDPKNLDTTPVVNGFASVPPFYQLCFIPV
In short: as §3

Streptococcus pneumoniae [10] = assay: Antibacterial activity against Streptococcus pneumoniae 548 infected mouse lung infection model assessed as reduction in bacterial count at 40 mg/kg/day, po relative to control; assay type: functional
In short: (§5)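 Groups of 10 CD-1 mice infected intratracheally, 1 × 10^5 cfu/lung. Oral gavage of compound or vehicle started 18 h post-infection. Lungs removed 24 h after treatment start, homogenized, serially diluted onto Tryptic Soy agar with 5% sheep blood; log CFU reduction versus vehicle group.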

Cytochrome P450 2C19 = Cytochrome P450 2C19 (Homo sapiens, UniProt P33261); assay: Inhibition of human recombinant CYP2C19; assay type: ADME
Sequence of Cytochrome P450 2C19 (P33261 whole entry): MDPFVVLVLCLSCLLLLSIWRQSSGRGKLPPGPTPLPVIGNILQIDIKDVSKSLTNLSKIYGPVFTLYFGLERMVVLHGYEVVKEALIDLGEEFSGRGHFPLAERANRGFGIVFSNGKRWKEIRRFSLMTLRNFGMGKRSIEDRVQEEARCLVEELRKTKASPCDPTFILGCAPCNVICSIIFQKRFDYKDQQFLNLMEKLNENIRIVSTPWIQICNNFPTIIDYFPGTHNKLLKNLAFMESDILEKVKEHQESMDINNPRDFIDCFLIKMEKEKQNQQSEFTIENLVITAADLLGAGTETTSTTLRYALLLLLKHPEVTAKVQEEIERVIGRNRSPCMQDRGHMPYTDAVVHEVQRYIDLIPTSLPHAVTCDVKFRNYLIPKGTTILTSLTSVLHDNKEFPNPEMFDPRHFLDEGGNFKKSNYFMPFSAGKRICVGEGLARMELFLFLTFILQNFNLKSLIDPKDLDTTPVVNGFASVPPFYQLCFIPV
In short: as §3

Cytochrome P450 3A4 = Cytochrome P450 3A4 (Homo sapiens, UniProt P08684); assay: Inhibition of human recombinant CYP3A4; assay type: ADME
Sequence of Cytochrome P450 3A4 (P08684 whole entry): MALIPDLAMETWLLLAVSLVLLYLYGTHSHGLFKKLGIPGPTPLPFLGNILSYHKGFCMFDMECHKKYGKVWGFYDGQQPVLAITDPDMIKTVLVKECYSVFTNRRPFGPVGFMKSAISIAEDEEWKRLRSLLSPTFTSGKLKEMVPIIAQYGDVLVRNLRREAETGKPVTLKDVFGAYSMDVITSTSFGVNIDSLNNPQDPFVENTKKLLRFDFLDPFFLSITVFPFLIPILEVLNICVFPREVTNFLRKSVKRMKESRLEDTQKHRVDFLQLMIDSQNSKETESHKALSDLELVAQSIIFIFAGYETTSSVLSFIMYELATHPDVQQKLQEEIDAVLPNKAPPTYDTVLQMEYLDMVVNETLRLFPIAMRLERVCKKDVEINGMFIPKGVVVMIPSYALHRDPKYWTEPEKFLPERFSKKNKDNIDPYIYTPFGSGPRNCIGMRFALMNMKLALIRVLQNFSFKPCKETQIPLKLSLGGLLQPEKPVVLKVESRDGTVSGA

Mus musculus [11] = assay: AUC in Streptococcus pneumoniae 548 infected mouse lung infection model at 40 mg/kg/day, po; assay type: ADME, organism-based; design: route oral; conditions: in vivo
In short: as §4

Cytochrome P450 2D6 = Cytochrome P450 2D6 (Homo sapiens, UniProt P10635); assay: Inhibition of human recombinant CYP2D6; assay type: ADME
Sequence of Cytochrome P450 2D6 (P10635 whole entry): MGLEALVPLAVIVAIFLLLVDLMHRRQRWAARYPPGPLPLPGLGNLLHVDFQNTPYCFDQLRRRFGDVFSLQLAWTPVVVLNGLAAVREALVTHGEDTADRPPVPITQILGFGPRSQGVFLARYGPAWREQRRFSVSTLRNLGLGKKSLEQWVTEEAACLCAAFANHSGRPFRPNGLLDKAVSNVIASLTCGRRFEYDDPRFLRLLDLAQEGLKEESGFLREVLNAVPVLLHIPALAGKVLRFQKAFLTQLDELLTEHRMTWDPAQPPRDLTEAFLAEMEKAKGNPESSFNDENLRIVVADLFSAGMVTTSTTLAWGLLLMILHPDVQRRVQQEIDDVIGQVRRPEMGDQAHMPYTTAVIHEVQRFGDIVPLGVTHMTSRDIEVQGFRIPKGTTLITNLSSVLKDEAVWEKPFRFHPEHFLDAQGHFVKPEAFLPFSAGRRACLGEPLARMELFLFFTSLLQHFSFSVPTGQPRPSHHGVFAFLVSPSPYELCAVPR
In short: as §3

Streptococcus pneumoniae [12] = assay: Antibacterial activity against Streptococcus pneumoniae 548 infected mouse lung infection model assessed as reduction in bacterial count at 80 mg/kg/day, po relative to control; assay type: functional
In short: as §5

[13] = Clearance in Wistar rat at 10 mg/kg, iv; assay type: ADME, organism-based; design: dose 10 mg/kg, route intravenous; conditions: in vivo
In short: as §2

[14] = Volume of distribution in Wistar rat at 10 mg/kg, iv; assay type: ADME, organism-based; design: dose 10 mg/kg, route intravenous; conditions: in vivo, read-out: Vdss
In short: as §2

[15] = Half life in Wistar rat at 10 mg/kg, iv; assay type: ADME, organism-based; design: dose 10 mg/kg, route intravenous; conditions: in vivo
In short: as §2

[16] = AUC in Wistar rat at 10 mg/kg, iv; assay type: ADME, organism-based; design: dose 10 mg/kg, route intravenous; conditions: plasma
In short: as §2

Row | Structure (SMILES) | fraction unbound (Homo sapiens) | MIC (Staphylococcus aureus) [µg/mL] | MIC (Haemophilus influenzae) [µg/mL] | pKi [1] | clearance [2] [mL/min/kg] | half-life [3] [min] | AUC (Rattus norvegicus) [ug/hr.ml] | bioavailability [4] [%] | solubility kinetic [5] [µM] | MIC (Streptococcus pneumoniae [6]) [µg/mL] | MIC (Streptococcus pneumoniae [7]) [µg/mL] | Vd [8] [L/kg] | pIC50 (Cytochrome P450 1A2) | AUC (Mus musculus [9]) [µg·h/mL] | pIC50 (Cytochrome P450 2C9) | pIC50 (Cytochrome P450 2C19) | pIC50 (Cytochrome P450 3A4) | AUC (Mus musculus [11]) [µg·h/mL] | pIC50 (Cytochrome P450 2D6) | Log10 cfu (Streptococcus pneumoniae [12]) | also measured
1 | Cc1cn(CC(=O)c2ccc(-c3ccc(N4C[C@H](Cn5ccnn5)OC4=O)cc3F)cn2)c(C)n1 | 0.12 | 0.25 (≈ 0.526 µM) | 2 (≈ 4.21 µM) | < 4.96 | 13 | 60 | 2.6 | 14 | 25 (≈ 11.9 µg/mL) | 0.25 (≈ 0.526 µM) | < 0.06 | 0.9 |  |  |  |  |  |  |  |  | 
2 | CCc1nccn1CC(=O)c1ccc(-c2ccc(N3C[C@H](Cn4ccnn4)OC3=O)cc2F)cn1 |  | 0.5 (≈ 1.05 µM) | 4 (≈ 8.41 µM) | < 4.36 | 23 | 36 | 1.6 |  | 100 (≈ 47.5 µg/mL) | 0.5 (≈ 1.05 µM) | < 0.06 | 0.9 |  |  |  |  |  |  |  |  | 
3 | Cc1cnc(C)n1CC(=O)c1ccc(-c2ccc(N3C[C@H](Cn4ccnn4)OC3=O)cc2F)cn1 | 0.1 | 0.25 (≈ 0.526 µM) | 4 (≈ 8.41 µM) | 4.72 | 10 | 108 | 3.3 | 73 | 50 (≈ 23.8 µg/mL) | 0.5 (≈ 1.05 µM) | < 0.06 | 1.4 | < 4.70 | 31 | < 4.70 | < 4.70 | 4.97 | 17.4 | < 4.70 | 2.57 | Log10 cfu (Streptococcus pneumoniae [10]): 1.94
4 | Cc1nccn1CC(=O)c1ccc(-c2ccc(N3C[C@H](Cn4ccnn4)OC3=O)cc2F)cn1 | 0.25 | 0.5 (≈ 1.08 µM) | 2 (≈ 4.33 µM) | < 4.05 |  |  |  | 100 | 200 (≈ 92.3 µg/mL) | 0.5 (≈ 1.08 µM) | 0.13 (≈ 0.282 µM) |  | < 4.70 |  | < 4.70 | < 4.70 | < 4.70 |  | < 4.70 |  | clearance [13]: 62 mL/min/kg; Vd [14]: 0.3 L/kg; half-life [15]: 24 min; AUC [16]: 1200 ng·h/mL
5 | CC(=O)NC[C@H]1CN(c2ccc(N3CCOCC3)c(F)c2)C(=O)O1 [LINEZOLID] |  |  |  |  |  |  |  |  |  |  |  |  |  | 105 |  |  |  | 45.7 |  | 3.89 | 

From ChEMBL document CHEMBL1148787, “Novel substituted (pyridin-3-yl)phenyloxazolidinones: antibacterial agents with reduced activity against monoamine oxidase A and increased solubility” (J Med Chem, 2007)
